Assays:
[1] = test system: Human immunodeficiency virus 1; assay: Antiviral activity against HIV1 harboring G140S/Q148H double mutant in presence of 10% FBS; assay type: functional, organism-based
Outline: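 HIV-1 carrying G140S/Q148H double-mutant integrase; antiviral EC50 determined with 10% FBS in the medium.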

[2] = test system: Human immunodeficiency virus 1; assay: Antiviral activity against wild type HIV1 in presence of 10% FBS; assay type: functional, organism-based
[3] = test system: Human immunodeficiency virus 1; assay: Antiviral activity against HIV1 harboring Q148R mutant; assay type: functional, organism-based
[4] = Half life in Sprague-Dawley rat at 0.5 mg/kg, iv measured up to 4 hrs; assay type: ADME, organism-based; settings: in vivo
Outline: (§1)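 Male Sprague-Dawley rats dosed IV with compound as a PEG-400/ethanol (90:10) solution. Plasma exposure was followed for 4 h, and Cmax, t1/2, clearance and Vss were derived from that profile.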

[5] = Binding affinity to wild type HIV1 integrase; parameters: species or system Human immunodeficiency virus 1
[6] = Clearance in Sprague-Dawley rat at 0.5 mg/kg, iv measured up to 4 hrs; assay type: ADME, organism-based; settings: in vivo; outline: as §1
[7] = Volume of distribution at steady state in Sprague-Dawley rat at 0.5 mg/kg, iv measured up to 4 hrs; assay type: ADME, organism-based; settings: in vivo, read-out: Vdss; outline: as §1
Integrase = Integrase (Human immunodeficiency virus 1, UniProt T1QYY3, G140S/Q148H); assay: Binding affinity to […] HIV1 integrase G140S/Q148H mutant
[8] = Cmax in Sprague-Dawley rat at 0.5 mg/kg, iv measured up to 4 hrs; assay type: ADME, organism-based; parameters: route intravenous, dose 0.5 mg/kg, time <=4; settings: in vivo; outline: as §1
[9] = Clearance in Sprague-Dawley rat at 1 mg/kg, iv measured up to 4 hrs; assay type: ADME, organism-based; settings: in vivo; outline: as §1
[10] = AUC in Beagle dog at 5 mg/kg, po; assay type: ADME, organism-based, Canis lupus familiaris; parameters: dose 5 mg/kg; settings: in vivo
[11] = test system: Human immunodeficiency virus 1; assay: Antiviral activity against HIV1 harboring G140S/Q148H double mutant in presence of HSA; assay type: functional, organism-based
[12] = Oral bioavailability in Sprague-Dawley rat at 5 mg/kg; assay type: ADME, organism-based; settings: in vivo
[13] = Clearance in cynomolgus monkey at 1 mg/kg, iv; assay type: ADME, organism-based, Macaca fascicularis; settings: in vivo
Outline: (§2)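 Cynomolgus monkeys dosed IV or PO with compound formulated as a PEG-400/ethanol (90:10) solution. Oral bioavailability was taken from the PO versus IV exposure.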

[14] = AUC in Sprague-Dawley rat at 5 mg/kg, po; assay type: ADME, organism-based; parameters: dose 5 mg/kg; settings: in vivo
[15] = Volume of distribution at steady state in Beagle dog at 1 mg/kg, iv; assay type: ADME, organism-based, Canis lupus familiaris; settings: in vivo, read-out: Vdss
[16] = Cmax in Sprague-Dawley rat at 1 mg/kg, iv measured up to 4 hrs; assay type: ADME, organism-based; parameters: route intravenous, dose 1 mg/kg, time <=4; settings: in vivo; outline: as §1
[17] = Half life in Sprague-Dawley rat at 1 mg/kg, iv measured up to 4 hrs; assay type: ADME, organism-based; settings: in vivo; outline: as §1
[18] = AUC in cynomolgus monkey at 5 mg/kg, po; assay type: ADME, organism-based, Macaca fascicularis; parameters: dose 5 mg/kg; settings: in vivo; outline: as §2
[19] = Oral bioavailability in cynomolgus monkey at 5 mg/kg; assay type: ADME, organism-based, Macaca fascicularis; settings: in vivo; outline: as §2
[20] = Volume of distribution at steady state in cynomolgus monkey at 1 mg/kg, iv; assay type: ADME, organism-based, Macaca fascicularis; settings: in vivo, read-out: Vdss; outline: as §2
[21] = Clearance in Beagle dog at 1 mg/kg, iv; assay type: ADME, organism-based, Canis lupus familiaris; settings: in vivo
[22] = Half life in Beagle dog at 1 mg/kg, iv; assay type: ADME, organism-based, Canis lupus familiaris; settings: in vivo
[23] = Oral bioavailability in Beagle dog at 5 mg/kg; assay type: ADME, organism-based, Canis lupus familiaris; settings: in vivo
[24] = Volume of distribution at steady state in Sprague-Dawley rat at 1 mg/kg, iv measured up to 4 hrs; assay type: ADME, organism-based; settings: in vivo, read-out: Vdss; outline: as §1
[25] = Ratio of EC50 for Antiviral activity against HIV1 harboring G140S/Q148H double mutant in presence of 10% FBS to EC50 for antiviral activity against HIV1 harboring G140S/Q148H double mutant in presence of HSA; assay type: functional, Human immunodeficiency virus 1
[26] = Half life in cynomolgus monkey at 1 mg/kg, iv; assay type: ADME, organism-based, Macaca fascicularis; settings: in vivo; outline: as §2

Cc1cc(F)ccc1CNC(=O)c1nc2n(c(=O)c1O)CC1CCC2(NC(=O)C(=O)N(C)C)CC1
EC50 [1]: 558 nM | EC50 [2]: 1.3 nM

CCOC(=O)C(=O)NC12CCC(CC1)Cn1c2nc(C(=O)NCc2ccc(F)cc2)c(O)c1=O
EC50 [1]: > 8000 nM | EC50 [2]: 21 nM

CN(C)C(=O)C(=O)NC12CCC(CC1)Cn1c2nc(C(=O)NCc2ccc(F)c(Cl)c2)c(O)c1=O
EC50 [1]: 6 nM | EC50 [2]: 0.8 nM

CN(C)C(=O)C(=O)NC12CCC(CC1)Cn1c2nc(C(=O)NCc2ccc(F)c(F)c2)c(O)c1=O
EC50 [1]: 17 nM | EC50 [2]: 0.7 nM

CN(C)C(=O)CNC12CCC(CC1)Cn1c2nc(C(=O)NCc2ccc(F)cc2)c(O)c1=O
EC50 [1]: > 8000 nM | EC50 [2]: 7 nM

CN(C)C(=O)C(=O)NC12CCC(CC1)Cn1c2nc(C(=O)NCc2ccc(F)cc2F)c(O)c1=O
EC50 [1]: 37 nM | EC50 [2]: 0.7 nM

CN(C)CC(=O)NC12CCC(CC1)Cn1c2nc(C(=O)NCc2ccc(F)cc2)c(O)c1=O
EC50 [1]: > 8000 nM | EC50 [2]: 20 nM

CN(C)C(=O)C(=O)NC12CCC(CC1)Cn1c2nc(C(=O)NCc2ccc(F)cc2C(F)(F)F)c(O)c1=O
EC50 [1]: > 8000 nM | EC50 [2]: 8 nM

CN(C)C(=O)C(=O)NC12CCC(Cn3c1nc(C(=O)NCc1ccc(F)cc1)c(O)c3=O)C2 (stereo not drawn)
EC50 [3]: 26 nM | EC50 [1]: 39 nM | EC50 [2]: 2 nM

CN(C)C(=O)C(=O)NC12CCC(CC1)Cn1c2nc(C(=O)NCc2ccc(F)cc2Cl)c(O)c1=O
EC50 [1]: 1320 nM | EC50 [2]: 1.3 nM

CN(C)C(=O)C(=O)NC12CCC(CC1)Cn1c2nc(C(=O)NCc2ccc(F)cc2S(C)(=O)=O)c(O)c1=O
EC50 [1]: > 8000 nM | EC50 [2]: 11 nM

CN(C)C(=O)C(=O)NC12CCC(CC1)n1c2nc(C(=O)NCc2ccc(F)cc2)c(O)c1=O
EC50 [1]: > 8000 nM | EC50 [2]: 8 nM

CN(C)C(=O)C(=O)NC12CCC(CC1)Cn1c2nc(C(=O)NCc2ccc(F)cc2)c(O)c1=O
half-life [4]: 0.45 h | Ki [5]: 2 nM | clearance [6]: 30.5 mL/min/kg | Vd [7]: 0.63 L/kg | Ki (Integrase): 17 nM | EC50 [1]: 10 nM | EC50 [2]: 1 nM | Cmax [8]: 1.93 µM

CN(C)C(=O)NC12CCC(CC1)Cn1c2nc(C(=O)NCc2ccc(F)cc2)c(O)c1=O
EC50 [1]: 361 nM | EC50 [2]: 14 nM

CC(C)C(=O)C(=O)NC12CCC(CC1)Cn1c2nc(C(=O)NCc2ccc(F)cc2)c(O)c1=O
EC50 [1]: 94 nM | EC50 [2]: 2 nM

Cc1cc(CNC(=O)c2nc3n(c(=O)c2O)CC2CCC3(NC(=O)C(=O)N(C)C)CC2)ccc1F
clearance [9]: 12.6 mL/min/kg | AUC [10]: 20.8 µM·h | EC50 [11]: 21 nM | bioavailability [12]: 103% | clearance [13]: 13.5 mL/min/kg | AUC [14]: 14.7 µM·h | Ki [5]: 2 nM | Vd [15]: 0.3 L/kg | Cmax [16]: 5.3 µM | half-life [17]: 12.3 h | AUC [18]: 2.89 µM·h | Ki (Integrase): 8 nM | bioavailability [19]: 23% | Vd [20]: 0.26 L/kg | EC50 [1]: 3 nM | clearance [21]: 7 mL/min/kg | half-life [22]: 1.6 h | bioavailability [23]: 83% | EC50 [2]: 0.7 nM | Vd [24]: 1.2 L/kg | Ratio EC50 [25]: 7 | half-life [26]: 1.6 h

CNC(=O)c1cc(F)ccc1CNC(=O)c1nc2n(c(=O)c1O)CC1CCC2(NC(=O)C(=O)N(C)C)CC1
EC50 [1]: > 8000 nM | EC50 [2]: 60 nM

CN(C)C(=O)C(=O)NC12CCC(CC1)Cn1c2nc(C(=O)NCc2ccc(F)c(C(F)(F)F)c2)c(O)c1=O
EC50 [1]: 32 nM | EC50 [2]: 1.4 nM

Reference: ChEMBL document CHEMBL4725239, “Design, synthesis and SAR study of bridged tricyclic pyrimidinone carboxamides as HIV-1 integrase inhibitors” (Bioorg Med Chem, 2020)
